Measurements: PMC4721940 (Journal of enzyme inhibition and medicinal chemistry, 2015)

How the values were obtained:
[1] = biological target: T1, human neutrophil elastase (HNE) (Homo sapiens, UniProt P08246); assay: HNE inhibition assay; assay type: biochemical
T1 sequence (P08246 30-247 limits assumed): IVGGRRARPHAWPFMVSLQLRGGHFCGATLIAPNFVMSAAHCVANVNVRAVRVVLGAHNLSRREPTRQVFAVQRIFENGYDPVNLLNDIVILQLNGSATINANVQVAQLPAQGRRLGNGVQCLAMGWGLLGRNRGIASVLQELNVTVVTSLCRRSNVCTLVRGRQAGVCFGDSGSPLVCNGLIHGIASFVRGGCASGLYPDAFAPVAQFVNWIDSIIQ
Method in brief: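 Human neutrophil elastase (20 mU/mL) in 200 mM Tris-HCl pH 7.5 with 0.01% BSA and 0.05% Tween-20, pre-incubated 5 min with test compound (DMSO final 1%). Started with 25 μM MeOSuc-Ala-Ala-Pro-Val-AMC. Fluorescence (ex 355/em 460 nm) read every 30 s for 10 min at 25 °C.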

Stability in human serum = assay type: in vitro ADME; conditions: 25 °C
Method in brief: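 Serum prepared by clotting fresh human blood 1 h at room temperature. Test compound (10 mM DMSO stock) added to serum and incubated at 25 °C. Timed aliquots quenched in acetonitrile and centrifuged 5 min at 10 000g. Analysed by RP-HPLC: C18 column, acetonitrile/water 65/35 with 0.1% TFA, 1 mL/min, 40 °C, diode-array detection 200–300 nm. Remaining compound calculated from peak area.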

HNE = biological target: T2, HNE (Homo sapiens, UniProt P08246); assay: Reactivation of the HNE–inhibitor complex after ultrafiltration; assay type: biochemical; conditions: 25 μM inhibitor, data not shown
T2 sequence (P08246 30-247 limits assumed): T1 sequence (P08246 30-247 limits assumed)

[2] = biological target: T1, human neutrophil elastase (HNE); assay: HNE inhibition constant; assay type: biochemical
[3] = Spontaneous hydrolysis in phosphate buffer; assay type: physicochemical; conditions: after 60 min in aqueous buffer, absorbance at 325 nm
Method in brief: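 Test compound in 0.05 M phosphate buffer, pH 7.3, at 25 °C. Absorbance at each compound's absorption maximum read over time until no further decrease (A∞). k′ taken from the slope of log(At–A∞) vs time; t1/2 = 0.693/k′.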

Row | SMILES | HNE inhibitory activity (in words) [1] | also measured
1 | CCOC(=O)c1nn(C)c2ccccc2c1=O [Compound 5, Ethyl 1-methyl-4-oxo-1,4-dihydrocinnoline-3-carboxylate] | completely inactive | –
2 | CCOC(=O)c1nn(Cc2cccc(C)c2)c2ccccc2c1=O [Compound 6, Ethyl 1-(3-methylbenzyl)-4-oxo-1,4-dihydrocinnoline-3-carboxylate] | completely inactive | –
3 | Cc1cccc(C(=O)n2nc(C(=O)O)c(=O)c3ccccc32)c1 [Compound 8, 1-(3-Methylbenzoyl)-4-oxo-1,4-dihydrocinnoline-3-carboxylic acid] | loss of activity | –
4 | Cc1cccc(C(=O)n2ncc(=O)c3ccccc32)c1 [Compound 18a, 1-(3-Methylbenzoyl)cinnolin-4(1H)-one] | – | percent of initial compound remaining (Stability in human serum; 5 min of incubation): < 3%; compound remaining (Stability in human serum; after 10 min): essentially no detectable compounds; Recovery of HNE activity after removing free inhibitor (HNE): fully reversible; Ki [2]: 75 nM; Type of HNE inhibition ([2]; double-reciprocal Lineweaver–Burk plots): competitive inhibitors
5 | Cc1cccc(C(=O)N2NCC(O)c3ccccc32)c1 (stereo not drawn) [Compound 19, (4-Hydroxy-3,4-dihydrocinnolin-1(2H)-yl)(m-tolyl)meyhanone] | completely devoid of activity | –
6 | Cc1cccc(C(=O)n2ncc(=O)c3cc([N+](=O)[O-])ccc32)c1 [Compound 21a, 1-(3-Methylbenzoyl)-6-nitrocinnolin-4(1H)-one] | – | Extent of hydrolysis [3]: hydrolyzed almost completely

Further lines, with some results ahead:

Row | HNE inhibitory activity (in words) [1] | SMILES | also measured
7 | loss of activity | Cc1cccc(C(=O)n2nc(-c3ccccc3)c(=O)c3ccccc32)c1 [Compound 11a, 1-(3-Methylbenzoyl)-3-phenylcinnolin-4(1H)-one] | –
8 | loss of activity | Cc1cccc(C(=O)n2nc(CO)c(=O)c3ccccc32)c1 [Compound 11d, 3-(Hydroxymethyl)-1-(3-methylbenzoyl)cinnolin-4(1H)-one] | –
